Measured values collected from several papers.
Protocols differ between the studies behind these lines.
Target: Interferon-induced, double-stranded RNA-activated protein kinase (EIF2AK2, Homo sapiens, UniProt P19525)

SMILES	test	setting	remaining binding [%]
CCS(=O)(=O)c1cc2cc(C[C@](O)(CC(C)(C)c3ccc(F)cc3C(N)=O)C(F)(F)F)[nH]c2cn1	cell-free assay, competition with immobilised ligand	1 µM	52
CC1CCCN1c1nccc(-c2cnn3ncccc23)n1 (centres unmarked)	binding	1 µM	100
COc1cnc(Nc2cccc(S(N)(=O)=O)c2)nc1N1CCN(c2ccccc2)CC1	binding, competition with immobilised ligand	1 µM	97
O=C(c1ccc(Nc2nccc(-c3cc4ccccc4s3)n2)cc1)N1CCC(N2CCCC2)CC1	binding, competition with immobilised ligand	1 µM	21
CN(C)c1ncnc(-c2ccc3nc(Nc4cc(CN5CCN(C(=O)CC(F)(F)F)CC5)ccn4)[nH]c3c2)c1Cl	cell-free assay, competition with immobilised ligand	1 µM	100
N[C@H]1CCN(c2nccc(-c3cnn4ncccc34)n2)C1	binding	1 µM	100
CC(=O)C1=C(C)N(c2cccc(C(F)(F)F)c2)C(=O)N[C@@H]1c1ccc(C#N)nc1	cell-free assay, competition with immobilised ligand	1 µM	83.4
CN(c1nccc(-c2cnn3ncccc23)n1)C1CC1	binding	1 µM	100
O=C(NCCCN1CCOCC1)c1ccc(Nc2ncc(Cl)c(-c3ccc(Cl)s3)n2)cc1	binding, competition with immobilised ligand	1 µM	58
O=C(NCC1CCOCC1)c1n[nH]cc1NC(=O)c1c(F)cccc1F	binding, competition with immobilised ligand	1 µM	100
COc1ncc2cc3ccccc3nc2c1C#N	cell-free assay, competition with immobilised ligand	5 µM	100
C[C@@H]1CCN(c2nccc(-c3cnn4ncccc34)n2)C1	binding	1 µM	83
CCOC(=O)c1cc2cc(-c3cc(C(=O)NCc4ccc(C(=O)O)cc4)nn3C)ccc2[nH]1	cell-free assay, competition with immobilised ligand	0.1 µM	100
Cc1cnn2ncc(-c3ccnc(N(C)C)n3)c2c1	binding	1 µM	100
CS(=O)(=O)N1CCCC(NC(=O)[C@H](CCC2CCCCC2)NC(=O)c2ccc(CNC(=O)c3cnc4ccccn34)cc2)C1 (some centres unmarked)	cell-free assay, competition with immobilised ligand	0.1 µM	47
COc1cnc(Nc2cccc(S(N)(=O)=O)c2)nc1N1CCN(c2ccccc2)C(=O)C1	binding, competition with immobilised ligand	1 µM	99
CN(C)C(=O)Cn1cc(-c2nc(C3(c4ccc(-c5cnc(N)nc5)cc4)CC3)no2)cn1	cell-free assay, competition with immobilised ligand	1 µM	100
CCN1CCN(Cc2ccc(C(=O)Nc3ccc(C)c(Oc4ccc5c(c4)CC(=O)N5)c3)cc2C(F)(F)F)CC1	binding, competition with immobilised ligand	1 µM	96
CN(C)c1ncc(F)c(-c2cnn3ncccc23)n1	binding	1 µM	100
O=C(NCCCN1CCOCC1)c1ccc(Nc2nccc(-c3cc4ccccc4s3)n2)cc1	binding, competition with immobilised ligand	1 µM	64
